Entries after “also recorded” stand apart in the source; their conditions may differ.
Experiments:
[1] = test system: circulating angiogenesis factors; details: in vitro; cited from earlier work
[2] = stated as given in discussion; no reference given; cited from earlier work
[3] = Pharmacokinetic analysis of total and unbound RO4929097 in serial plasma; type: in vivo, human
xenograft models = details: intermittent and daily dosing in xenograft models; cited from earlier work
[4] = test system: patients with advanced solid tumors; test: Phase I 3+3 dose escalation: dose limiting toxicities and adverse events; type: in vivo, human
[5] = cited from earlier work
gamma secretase = details: cited from earlier work
[6] = in vitro; rather than overt cell death; no reference given; cited from earlier work
advanced solid tumors = test: Antitumor activity by RECIST 1.1; type: in vivo, human; details: with gemcitabine
How it was run: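 Oral test compound once daily on days 1–3, 8–10, […] and 22–24 of 28-day cycles, fasting, with IV gemcitabine 1,000 mg/m2 on days 1, 8 and 15. Measurable disease required. Radiographic restaging every 2 cycles, scored by RECIST 1.1. Prolonged stable disease means stable disease for 4 or more months. Treatment continued until unacceptable toxicity, progression, withdrawal or study completion.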

[7] = dose level 3 (45 mg) + gemcitabine, CTCAE v4

CC(C)(C(=O)NCC(F)(F)C(F)(F)F)C(=O)N[C@@H]1C(=O)Nc2ccccc2-c2ccccc21 [RO4929097]
expression of circulating angiogenesis factors [1]: reduce the expression | half-life [2]: approximately 20 h | autoinduction (Day 10: Day 1 total and free AUC 0-24) ([3]; dose levels 45 and 90 mg): presence of autoinduction | day 10: day 1 areas under the curve ([3]; with increasing dose levels): below 1 | antitumor activity (xenograft models): demonstrates antitumor activity | DLT Event ([4]; dose level 2 (30 mg) + gemcitabine): Transaminitis | Grade of DLT event Transaminitis ([4]; dose level 2 (30 mg) + gemcitabine, CTCAE v4): 3 | DLT Event ([4]; dose level 3 (45 mg) + gemcitabine): Transaminitis; also recorded: Maculopapular rash | Grade of DLT event Maculopapular rash [4, 7]: 3 | Grade of DLT event Transaminitis [4, 7]: 3 | DLT Event ([4]; dose level 4 (90 mg) + gemcitabine): Transaminitis | Grade of DLT event Transaminitis ([4]; dose level 4 (90 mg) + gemcitabine, CTCAE v4): 3 | Grade of DLT event <75 % RO doses ([4]; dose level 4 (90 mg) + gemcitabine, secondary to prolonged neutropenia): 3 | maximum tolerated dose ([4]; in combination with gemcitabine, exceeded at this dose): < 90 mg | protein binding [5]: highly protein bound | inhibition of gamma secretase (gamma secretase): potent inhibitor | cell phenotype [6]: more flattened phenotype | stable disease > 4 months (prolonged stable disease), number of patients (advanced solid tumors; 18 patients enrolled): 3 patients | Best response (RECIST 1.1) (advanced solid tumors; one patient with nasopharyngeal carcinoma, 45 mg dose level): partial response

— paper PMC3869895 (Investigational New Drugs, 2013)
